Assay results from different studies.
Each line is one published result; the experiments were not run side by side.
Target: High affinity nerve growth factor receptor (NTRK1, Homo sapiens, UniProt P04629)

| SMILES | observed | mode | technique | tested at | inhibition |
| --- | --- | --- | --- | --- | --- |
| COc1cc2ncnc(Nc3ccc(Oc4ccccc4)cc3C)c2cc1OC | enzyme activity | inhibitor | – | 1 µM | 9% |
| CNC(=O)c1ccccc1Nc1cc(Nc2ccc(N3CCOCC3)cc2OC)ncc1C(F)(F)F | enzyme activity | inhibitor | – | 1 µM | > 50% |
| CCN(CC)CCNC(=O)c1c(C)[nH]c(/C=C2\C(=O)Nc3ccc(F)cc32)c1C | enzyme activity | inhibitor | – | 0.3 µM | 91% |
| O=C(Nc1cccc(C(=O)Nc2ccc3[nH]ncc3c2)c1)Nc1cccc(C(F)(F)F)c1 | enzyme activity | inhibitor | FRET | 1 µM | 67.4% |
| CNCc1ccc(-c2cc(-c3nc(-c4ccc(S(=O)(=O)C(C)C)cc4)cnc3N)on2)cc1 | enzyme activity | inhibitor | – | 2 µM | 32% |
| COc1cc2nccc(Oc3ccc(NC(=O)c4c5n(n(-c6ccc(F)cc6)c4=O)CCCC5)cc3)c2cc1OC | enzyme activity | inhibitor | – | 0.1 µM | 63% |
| Cc1ccc(Nc2nccc(N(C)c3ccc4c(C)n(C)nc4c3)n2)cc1S(N)(=O)=O | enzyme activity | inhibitor | – | 0.3 µM | 16% |
| O=C(Nc1ccc2[nH]ncc2c1)c1cccc(NC(=S)Nc2ccc(C(F)(F)F)cc2)c1 | enzyme activity | inhibitor | FRET | 1 µM | 58% |
| COc1cc(C)c(Sc2cnc(NC(=O)c3ccc(N4CCN(CCCCCCCNC(=O)COc5cccc6c5C(=O)N(C5CCC(=O)NC5=O)C6=O)CC4)cc3)s2)cc1C(=O)N1CCN(C(C)=O)CC1 (stereo not drawn) | binding | – | – | 1 µM | > 90% |
| O=C(Nc1ccc(Cl)cc1)Nc1cccc(C(=O)Nc2ccc3[nH]ncc3c2)c1 | enzyme activity | inhibitor | FRET | 1 µM | 55.3% |
| C=CC(=O)Nc1cc(Nc2nccc(Nc3cc(Cl)c(F)cc3C(C)(C)O)n2)c(OC)cc1N1CC[C@@H](N(C)C)C1 | enzyme activity | inhibitor | – | 1 µM | 51% |
| O=C(Nc1ccccc1)Nc1cccc(C(=O)Nc2ccc3[nH]ncc3c2)c1 | enzyme activity | inhibitor | FRET | 1 µM | 33.2% |
| CNC(=O)c1cc(Oc2ccc(NC(=O)Nc3ccc(Cl)c(C(F)(F)F)c3)cc2)ccn1 | enzyme activity | inhibitor | – | 10 µM | 98% |
| O=C(Nc1ccc(C(F)(F)F)cc1)Nc1cccc(C(=O)Nc2ccc3[nH]ncc3c2)c1 | enzyme activity | inhibitor | FRET | 1 µM | 74% |
| CN(C)C1CCN(CC#Cc2nn(C3CCCC3)c3nc(NCc4ccccc4)ncc23)C1 (stereo not drawn) | enzyme activity | inhibitor | FRET | 10 µM | 65% |
